# Screening data from PubChem.
# OX1R antag-1 = antagonists of human orexin 1 receptor (OX1R). OX1R-expressing cells, FRET antagonist read-out. inhibition, % at 6.6 µM. actives 1.8% (n = 330,000). AID 485270; in the data active = inhibition mostly above about 38%, no sharp cut-off; inactive = mostly below about 40%
# OX1R antag-2 = antagonists of human orexin 1 receptor | actives 0.43% (n = 330,000) | CHO/OX1R cells, Fluo-8 calcium fluorescence, orexin A | inhibition, % at 5 µM;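 active = inhibition above its plate's threshold, mean inhibition of all tested compounds on the plate plus 3 SD, cut at about 37% in these data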
# GalR3 antagonist = antagonists of human GalR3; O60755; HEK293 GalR3-CNG cAMP membrane potential fluorescence; galR3 body fused to GalR1 C-terminus; inhibition, % at 3 µM; actives 0.44% (n = 360,000);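 active = inhibition above the screen-wide average plus 3 SD, cut at about 13% in these data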;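 note: forskolin and galanin both at EC90 stimulate the cells; cAMP rise reported by CNG channel membrane potential dye signal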
# Target sequence (O60755 1-299 limits assumed): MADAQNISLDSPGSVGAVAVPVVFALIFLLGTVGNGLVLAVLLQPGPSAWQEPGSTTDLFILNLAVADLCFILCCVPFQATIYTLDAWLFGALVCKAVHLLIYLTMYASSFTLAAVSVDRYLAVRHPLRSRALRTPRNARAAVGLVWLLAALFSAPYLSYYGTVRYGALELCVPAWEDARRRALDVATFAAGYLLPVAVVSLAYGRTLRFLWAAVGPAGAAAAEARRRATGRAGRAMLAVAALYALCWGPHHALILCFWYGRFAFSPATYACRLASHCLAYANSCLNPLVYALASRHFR
# CHO parental Ca = counter-screen for OX1R antagonists: effect in parental CHO cells; parental CHO-K1, ATP-induced calcium, Fluo-8 fluorescence; inhibition, % at 5.6 µM; actives 0.63% (n = 330,000);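 active = inhibition above that plate's mean sample inhibition plus 3 SD, cut at about 26% in these data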
#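 material = parental CHO cells | also added = ATP as calcium-mobilizing challenge | dosing = single point at 5.6 µM | detection = intracellular calcium via Fluo-8 no-wash fluorescent dye | read-out = % inhibition | benchmarks = low control ATP plus DMSO, high control DMSO only | repeats = one well per compound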
# TAAR1 antag = antagonists of human TAAR1. inhibition, % at 3 µM. actives 1.5% (n = 360,000). Q96RJ0. CHO RD-HGA16 TAAR1, Fluo-8 calcium fluorescence, antagonist;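 active = inhibition above a per-plate cutoff, the mean inhibition of test compounds on that plate plus 3 SD, cut at about 49% in these data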
# Target sequence (Q96RJ0 whole entry, looked up): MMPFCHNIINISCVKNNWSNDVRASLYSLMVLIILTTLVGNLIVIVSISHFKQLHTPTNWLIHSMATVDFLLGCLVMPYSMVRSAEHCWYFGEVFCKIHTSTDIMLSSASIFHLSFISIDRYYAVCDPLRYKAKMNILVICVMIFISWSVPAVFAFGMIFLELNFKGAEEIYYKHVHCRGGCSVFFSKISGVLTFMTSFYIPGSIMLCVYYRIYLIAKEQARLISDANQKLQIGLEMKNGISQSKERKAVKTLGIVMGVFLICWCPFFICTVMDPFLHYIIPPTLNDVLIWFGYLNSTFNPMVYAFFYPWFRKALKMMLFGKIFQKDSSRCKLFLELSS
#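 Assay system: RD-HGA16 CHO cells with stable hTAAR1 and Gα16 / Reagent: EC80 β-phenethylamine stimulus / Doses: 3 µM, single point / Timing: dye loading 75 min at 37 °C, then 30 min room temperature / Measured by: Fluo-8 intracellular calcium dye fluorescence, real-time kinetic reads / Controls: vehicle wells and EC80 agonist wells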
# TAAR1 ag = agonists of human TAAR1. CHO RD-HGA16 TAAR1, Fluo-8 calcium fluorescence; vehicle wells 0%, saturating PEA agonist 100%. activation, % at 3 µM. actives 0.99% (n = 360,000);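 active = activation above the mean activation of all test compounds in the run plus 3 SD, cut at about 38% in these data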
#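 Signal – calcium-sensitive Fluo-8 signal, excitation 470-495, emission 515-575 nm · System – RD-HGA16 (CHO) cells co-expressing Gα16 and hTAAR1 · Incubation – 17-24 h seeding, 75 min 37 °C dye, 30 min RT · Compound dosing – 3 µM single concentration · Repeats – no replicates (n 1)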
# TAAR1 nonsel count = nonselective antagonism, TAAR1 counter-screen; shares compounds with TAAR1 antag; counterscreen cell line, calcium fluorescence, antagonist mode; inhibition, % at 3 µM; actives 77% (n = 2,400); AID 651780; in the data active = inhibition above about 22%;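 note: CHO-Ga16 host cells stimulated with ATP at an EC80 level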
# TAAR1 antag conf = human TAAR1 antagonism, confirmed; shares compounds with TAAR1 antag; TAAR1-expressing cells, fluorescence antagonist read-out; inhibition, % at 3 µM; actives 40% (n = 2,400); in the data active = inhibition above about 49%;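 note: CHO-Ga16 host cells challenged with agonist PEA near its EC80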
# Ga16 nonsel ag = counter-screen for TAAR1 antagonists: nonselective Ga16 agonists; actives 18% (n = 2,400); AID 651953; Ga16-expressing cells, calcium fluorescence, agonist counterscreen; shares compounds with TAAR1 antag; activation, % at 3 µM; in the data active = activation above about 12%
# TAAR1 ag count = counter-screen for human TAAR1 antagonists: TAAR1 agonists | hTAAR1 cell line, fluorescence activation, agonist mode | actives 2% (n = 2,400) | activation, % at 3 µM | shares compounds with TAAR1 antag | AID 651955; in the data active = activation above about 37%;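 note: CHO cells stably expressing TAAR1 with calcium dye readout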
# Numbers stand for hits; - = inactive; . = no result shown. Only some compounds are listed: those with a hit (about 4.2% of all), similar ones and a draw of the others.
SMILES,OX1R antag-1,OX1R antag-2,GalR3 antagonist,CHO parental Ca,TAAR1 antag,TAAR1 ag,TAAR1 nonsel count,TAAR1 antag conf,Ga16 nonsel ag,TAAR1 ag count
CCO[C@@H]1OC(C(=O)NCc2nc3ccccc3[nH]2)=C[C@H](c2csc3ccccc23)[C@H]1CCCO,-,-,-,-,53,-,30,-,-,-
O=C(CSc1cc(Cl)ccc1Cl)NC1CCCc2ccccc21 (stereo not drawn),-,-,-,-,-,-,.,.,.,.
Clc1ccc(-c2nc3ncccn3c2Cl)cc1,-,-,.,-,.,.,.,.,.,.
COC(=O)c1cc2c(c3c4cc(OC)ccc4n(C(=O)c4ccccc4)c13)C(=O)N(Cc1ccco1)C2,.,.,-,.,65,-,29,50,-,-
O=C(COC(=O)c1cccc(S(=O)(=O)NCc2ccccc2)c1)c1ccc2c(c1)OCCO2,-,-,-,-,63,-,35,49,-,-
CC(C)(C)OC(=O)[C@H](Cc1ccccc1)NC(=O)c1nc[nH]c1C(=O)NCCCCCN,-,-,-,-,-,-,.,.,.,.
O=C1OC(c2ccccc2)(c2cc(Br)ccc2O)c2ccccc21 (stereo not drawn),.,.,-,.,63,-,28,-,-,-
O=C(NCc1ccccc1)C1=C[C@H](c2csc3ccccc23)C[C@H](OCc2ccc(CO)cc2)O1,-,-,-,-,-,-,.,.,.,.
COc1ccc(NC(=O)c2ccccc2[N+](=O)[O-])cc1,-,-,-,-,-,-,.,.,.,.
C=CC[C@@H](CC(=O)N(CCO)Cc1ccccc1)C(=O)N[C@H](C)COC(=O)[C@@H](CC=C)Cc1ccc(F)cc1,-,-,-,-,-,-,.,.,.,.
Cc1ccc(OCC(=O)Nc2cccc(-c3nnc(-c4ccccc4)o3)c2)cc1,-,-,-,-,69,-,35,65,-,-
COc1ccc(N(CC(=O)NCCSc2ccccc2)S(=O)(=O)c2ccccc2)c(OC)c1,-,-,-,-,58.7,-,32.6,54.6,-,-
CCN(CC)CC(=O)Nc1cccc2c1C(=O)c1ccccc1C2=O,-,-,-,-,-,-,.,.,.,.
Cn1c(N2CCN(C(c3ccccc3)c3ccccc3)CC2)nc2c1c(=O)[nH]c(=O)n2C,-,-,-,-,67,-,31,50,13,-
Cc1c(C(=O)N2CC3(CC(c4cccc(NC(=O)[C@H]5CCC(=O)N5)c4)=NO3)C[C@@H]2C(N)=O)cc([N+](=O)[O-])cc1[N+](=O)[O-] (stereo partly drawn),-,-,-,-,-,-,.,.,.,.
CC(=O)Nc1csc2ccccc12,-,-,-,-,-,-,.,.,.,.
Cc1ccc(C)c(N2CCN(S(=O)(=O)c3cccc4cccnc34)CC2)c1,-,-,-,-,-,-,.,.,.,.
O=C1Nc2ccccc2N=C(c2ccc3c(c2)OCO3)C1N(C(=O)c1ccnc2ccccc12)c1ccccc1 (stereo not drawn),.,.,-,.,-,-,.,.,.,.
COC(=O)c1ccc(NC(=O)c2ccc3nsnc3c2)cc1,-,-,-,-,-,-,.,.,.,.
COc1ccc(CCC(=O)NCCS(=O)(=O)N2CCN(c3ccc(OC)cc3)CC2)cc1,-,-,-,-,62.2,-,28.9,54.0,15.3,-
Cc1ccccc1C(=O)Nc1c(C(=O)N2CCCC2)cnn1-c1ccccc1,-,-,-,-,-,-,.,.,.,.
COC(=O)c1c(NC(=O)C(C)C)sc2c1C(C(=O)OC)CC2 (stereo not drawn),-,-,-,-,-,-,.,.,.,.
Fc1ccc2nc(-c3ccc(CN4CCC(c5nc6ccccc6[nH]5)CC4)cc3)c(-c3ccccc3)nc2c1,.,.,-,.,53.7,-,47.1,54.9,21.3,-
Cc1ccc(NC(=O)CSC2=C(C#N)C(c3ccco3)CC(=O)N2)cc1 (stereo not drawn),-,-,-,-,-,-,.,.,.,.
N=C(N)c1ccc(Cl)cc1,-,-,-,-,-,-,.,.,.,.
SMILES,OX1R antag-1,OX1R antag-2,GalR3 antagonist,CHO parental Ca,TAAR1 antag,TAAR1 ag,TAAR1 nonsel count,TAAR1 antag conf,Ga16 nonsel ag,TAAR1 ag count
COc1ccc(C(=O)Nc2ccc([N+](=O)[O-])cn2)c(OC)c1,-,-,-,-,-,-,.,.,.,.
O=C(c1ccc2c(=O)n(CCc3ccccc3)c(=O)[nH]c2c1)N1CCN(c2ccc(F)cc2)CC1,-,-,-,-,58,-,29,-,-,-
COc1cccc(N2CCN(CC(=O)Nc3ccccc3C(=O)NCc3ccccc3)CC2)c1,-,-,-,-,66,-,24,56,-,-
CC(=O)Nc1ccc(C(=O)N/N=C/c2ccccc2OCc2ccccc2)cc1,-,-,-,-,52.4,-,31.7,-,-,-
COc1ccc(C(=O)CSc2nnc(-c3cccs3)n2-c2ccccc2)cc1,-,-,-,-,-,-,.,.,.,.
C/C=C(/C)C(=O)O[C@@H]1c2c(ccc3ccc(=O)oc23)O[C@@H]1C(C)(C)OC(=O)/C(C)=C\C,-,-,-,-,59,-,-,-,-,-
COc1cc2c(cc1OC)/C(=C/C(=O)c1cccc([N+](=O)[O-])c1)NCC2,-,-,-,-,49.5,-,25.5,-,-,-
O=C(Nc1cccc(-c2nnc(-c3ccccc3)o2)c1)c1ccco1,-,-,-,-,50,-,29,-,-,-
CCOC(=O)c1nn(-c2ccc(F)cc2)c(-c2ccccc2)c1C(=O)c1ccccc1,-,-,-,-,-,-,.,.,.,.
Cc1nn(C)c(C)c1S(=O)(=O)Nc1ccc2c(c1)OCO2,-,-,-,-,-,-,.,.,.,.
CCCCN1CCC(CN2C(=O)C(=O)NC[C@@H]2Cc2ccccc2)CC1,.,.,-,.,-,-,.,.,.,.
CC(=O)Nc1ccc(C(=O)Nc2cccc(S(=O)(=O)N(C)c3ccccc3)c2)cc1,-,-,-,-,52,-,33,-,-,-
Cc1cccc(OCC(=O)NNC(=O)CCN2CCN(c3ccccc3)CC2)c1C,-,-,-,-,-,-,.,.,.,.
Cc1ccc(NC(=O)N(C2=NCC(C)S2)c2ccccc2)cc1 (stereo not drawn),-,-,-,-,-,-,.,.,.,.
Cc1onc(-c2c(F)cccc2Cl)c1C(=O)Nc1cccc(S(=O)(=O)N2CCOCC2)c1,-,-,-,-,50,-,26,-,-,-
CCN=C1SC(C(=O)Nc2cccc(Br)c2)CC(=O)N1CC (stereo not drawn),-,-,-,-,75,-,37,63,-,-
COc1ccc(N(C)S(=O)(=O)c2cccc(C(=O)OCC(=O)Nc3cc(C)ccc3OC)c2)cc1,.,.,-,.,84.0,-,33.6,51.4,11.7,-
